ChEMBL document CHEMBL1250448, “Inhibitor hijacking of Akt activation” (Nat Chem Biol, 2009)
Active and inactive are the calls of the source. The calls are words filed in the database; no cut-off is given here.

Experiments:
[1] = target: T1, RAC-alpha serine/threonine-protein kinase (Homo sapiens, UniProt P31749); assay: Induction of AKT1 Ser473 phosphorylation expressed in IGF1-stimulated HEK293 cells treated 20 mins before IGF1 stimulation by immunoblotting; type: cell-based
Outline: (§1)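 HEK293 cells (not transfected), serum-starved overnight, then given inhibitor for 20 min before 50 ng/ml IGF-1 for a further 10 min. Cells detached in ice-cold Ca/Mg-free PBS with 0.04% EDTA and lysed in Tris pH 7.5 Triton buffer with protease/phosphatase inhibitors. Lysates cleared at 14000 g, protein equalised by Bradford, and pThr308, pSer473 and GSK3β pSer9 read by immunoblot with ECL.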

[2] = target: T1, RAC-alpha serine/threonine-protein kinase; assay: Induction of AKT1 Thr308 phosphorylation expressed in IGF1-stimulated HEK293 cells treated 20 mins before IGF1 stimulation by immunoblotting; type: cell-based; outline: as §1
[3] = target: Casein kinase I isoform epsilon (Homo sapiens) (UniProt P49674); assay: Inhibition of CSNK1E at 1 uM in presence of 10 uM ATP by Select Screen kinase assay relative to untreated control
[4] = target: Calcium/calmodulin-dependent protein kinase type IV (Homo sapiens) (UniProt Q16566); assay: Inhibition of CAMK4 at 1 uM in presence of 10 uM ATP by Select Screen kinase assay relative to untreated control
Outline: (§2)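 Single-point screen at 1 μM against a panel of 220 purified kinases, run by Invitrogen staff as a SelectScreen profiling service. Read-out is percent inhibition of kinase activity.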

[5] = target: Serine/threonine-protein kinase Nek2 (Homo sapiens) (UniProt P51955); assay: Inhibition of NEK2 at 1 uM in presence of 10 uM ATP by Select Screen kinase assay relative to untreated control
[6] = target: Ribosomal protein S6 kinase beta-1 (Homo sapiens, UniProt P23443); assay: Inhibition of RPS6KB1 at 1 uM in presence of 10 uM ATP by Select Screen kinase assay relative to untreated control
[7] = target: RAC-gamma serine/threonine-protein kinase (Homo sapiens) (UniProt Q9Y243); assay: Inhibition of AKT3 at 1 uM in presence of 10 uM ATP by Select Screen kinase assay relative to untreated control; outline: as §2
[8] = tested on: Platelet-derived growth factor receptor alpha (Homo sapiens), P16234 [T674I]; assay: Inhibition of PDGFRalpha T674I mutant at 1 uM in presence of 10 uM ATP by Select Screen kinase assay relative to untreated control
Outline: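 Commercial SelectScreen profiling panel of 220 purified kinases. Each kinase was tested at a single inhibitor concentration of 1 μM, and activity was expressed as percent inhibition.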

[9] = target: cGMP-dependent protein kinase 2 (Homo sapiens) (UniProt Q13237); assay: Inhibition of PRKG2 at 1 uM in presence of 10 uM ATP by Select Screen kinase assay relative to untreated control
[10] = tested on: Tyrosine-protein kinase JAK2 (Homo sapiens), O60674 [V617F]; assay: Inhibition of JAK2 JH1 JH2 domain V617F mutant at 1 uM in presence of 10 uM ATP by Select Screen kinase assay relative to untreated control
[11] = target: Protein kinase C delta type (Homo sapiens) (UniProt Q05655); assay: Inhibition of PRKCD at 1 uM in presence of 10 uM ATP by Select Screen kinase assay relative to untreated control
Outline: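 Profiling panel of 220 purified kinases (SelectScreen), each compound tested at 1 μM. Read-out is percent inhibition of kinase activity.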

[12] = target: Casein kinase II subunit alpha' (Homo sapiens) (UniProt P19784); assay: Inhibition of CSNK2A2 at 1 uM in presence of 10 uM ATP by Select Screen kinase assay relative to untreated control
Outline: (§3)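 Part of a 220-kinase panel of purified kinases, each tested with compound at 1 μM. Percent inhibition was measured in the Invitrogen SelectScreen profiling assay.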

[13] = target: Mitogen-activated protein kinase kinase kinase kinase 4 (Homo sapiens) (UniProt O95819); assay: Inhibition of MAP4K4 at 1 uM in presence of 10 uM ATP by Select Screen kinase assay relative to untreated control
[14] = target: Ephrin type-B receptor 3 (Homo sapiens) (UniProt P54753); assay: Inhibition of EPHB3 at 1 uM in presence of 10 uM ATP by Select Screen kinase assay relative to untreated control; outline: as §3
[15] = target: cAMP-dependent protein kinase catalytic subunit PRKX (Homo sapiens) (UniProt P51817); assay: Inhibition of PRKX at 1 uM in presence of 10 uM ATP by Select Screen kinase assay relative to untreated control
[16] = target: Serine/threonine-protein kinase D1 (Homo sapiens) (UniProt Q15139); assay: Inhibition of PRKD1 at 1 uM in presence of 10 uM ATP by Select Screen kinase assay relative to untreated control
[17] = target: Protein kinase C beta type (Homo sapiens) (UniProt P05771); assay: Inhibition of PRKCB1 at 1 uM in presence of 10 uM ATP by Select Screen kinase assay relative to untreated control
[18] = target: Insulin receptor (Homo sapiens) (UniProt P06213); assay: Inhibition of INSR at 1 uM in presence of 10 uM ATP by Select Screen kinase assay relative to untreated control
[19] = target: Misshapen-like kinase 1 (Homo sapiens) (UniProt Q8N4C8); assay: Inhibition of MINK1 at 1 uM in presence of 10 uM ATP by Select Screen kinase assay relative to untreated control
[20] = target: Tyrosine-protein kinase Mer (Homo sapiens) (UniProt Q12866); assay: Inhibition of MERTK at 1 uM in presence of 10 uM ATP by Select Screen kinase assay relative to untreated control
Outline: (§4)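 Single-concentration profiling at 1 μM against a panel of 220 purified kinases, run as an outsourced SelectScreen kinase profiling service. Activity is expressed as percent inhibition.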

[21] = target: Ribosomal protein S6 kinase alpha-4 (Homo sapiens) (UniProt O75676); assay: Inhibition of RPS6KA4 at 1 uM in presence of 10 uM ATP by Select Screen kinase assay relative to untreated control
[22] = target: Ribosomal protein S6 kinase alpha-2 (Homo sapiens) (UniProt Q15349); assay: Inhibition of RPS6KA2 at 1 uM in presence of 10 uM ATP by Select Screen kinase assay relative to untreated control
[23] = target: Tyrosine-protein kinase ABL1 (Homo sapiens) (UniProt P00519); assay: Inhibition of ABL1 at 1 uM in presence of 10 uM ATP by Select Screen kinase assay relative to untreated control; outline: as §2
[24] = target: Tyrosine-protein kinase JAK2 (Homo sapiens) (UniProt O60674); assay: Inhibition of JAK2 at 1 uM in presence of 10 uM ATP by Select Screen kinase assay relative to untreated control; outline: as §4
[25] = tested on: Receptor-type tyrosine-protein kinase FLT3 (Homo sapiens), P36888 [D835Y]; assay: Inhibition of FLT3 D835Y mutant at 1 uM in presence of 10 uM ATP by Select Screen kinase assay relative to untreated control; outline: as §3
[26] = target: Tyrosine-protein kinase BTK (Homo sapiens) (UniProt Q06187); assay: Inhibition of BTK at 1 uM in presence of 10 uM ATP by Select Screen kinase assay relative to untreated control; outline: as §2

T1 sequence (P31749 whole entry): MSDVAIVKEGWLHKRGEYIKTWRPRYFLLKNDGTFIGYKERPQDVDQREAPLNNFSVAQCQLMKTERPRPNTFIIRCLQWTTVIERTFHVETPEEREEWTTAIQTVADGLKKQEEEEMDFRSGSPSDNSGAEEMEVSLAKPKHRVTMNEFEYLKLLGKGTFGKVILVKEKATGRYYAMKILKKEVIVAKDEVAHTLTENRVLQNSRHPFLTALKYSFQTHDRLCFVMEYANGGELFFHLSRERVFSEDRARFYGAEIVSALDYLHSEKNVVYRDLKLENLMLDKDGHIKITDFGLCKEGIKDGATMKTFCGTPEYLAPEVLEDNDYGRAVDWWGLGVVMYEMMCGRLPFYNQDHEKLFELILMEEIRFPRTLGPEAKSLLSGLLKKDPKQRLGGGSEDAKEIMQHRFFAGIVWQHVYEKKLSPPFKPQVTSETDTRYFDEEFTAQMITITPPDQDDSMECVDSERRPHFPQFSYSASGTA
Sequence of Tyrosine-protein kinase Mer (Homo sapiens) (Q12866 whole entry): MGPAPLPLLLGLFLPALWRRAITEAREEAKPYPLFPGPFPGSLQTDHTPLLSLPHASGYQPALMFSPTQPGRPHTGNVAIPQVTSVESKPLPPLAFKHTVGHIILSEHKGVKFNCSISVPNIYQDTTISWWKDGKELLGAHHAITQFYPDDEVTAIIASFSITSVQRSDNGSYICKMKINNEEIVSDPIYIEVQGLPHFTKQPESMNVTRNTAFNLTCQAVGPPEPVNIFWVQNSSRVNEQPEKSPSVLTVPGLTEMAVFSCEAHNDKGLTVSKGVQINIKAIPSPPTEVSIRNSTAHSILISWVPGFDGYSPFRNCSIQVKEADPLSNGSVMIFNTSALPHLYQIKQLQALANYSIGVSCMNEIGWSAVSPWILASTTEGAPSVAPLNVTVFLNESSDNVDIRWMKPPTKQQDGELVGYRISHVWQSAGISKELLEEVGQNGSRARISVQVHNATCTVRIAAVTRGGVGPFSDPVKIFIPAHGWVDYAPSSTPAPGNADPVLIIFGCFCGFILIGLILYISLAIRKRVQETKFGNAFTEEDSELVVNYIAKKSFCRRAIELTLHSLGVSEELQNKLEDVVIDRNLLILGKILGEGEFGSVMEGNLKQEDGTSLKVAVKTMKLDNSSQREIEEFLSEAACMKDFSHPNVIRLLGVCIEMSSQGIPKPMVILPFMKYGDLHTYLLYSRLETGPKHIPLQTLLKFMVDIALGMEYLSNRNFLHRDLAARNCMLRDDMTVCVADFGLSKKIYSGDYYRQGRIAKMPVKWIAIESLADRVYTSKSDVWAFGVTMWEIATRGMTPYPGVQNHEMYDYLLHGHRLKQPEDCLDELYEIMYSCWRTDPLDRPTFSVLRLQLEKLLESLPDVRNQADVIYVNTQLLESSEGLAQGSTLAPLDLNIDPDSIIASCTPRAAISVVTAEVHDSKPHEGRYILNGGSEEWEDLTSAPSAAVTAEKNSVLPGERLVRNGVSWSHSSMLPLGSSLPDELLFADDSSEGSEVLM
Sequence of Tyrosine-protein kinase JAK2 (Homo sapiens), O60674 [V617F] (O60674 whole entry V617F, the tested form may be a part): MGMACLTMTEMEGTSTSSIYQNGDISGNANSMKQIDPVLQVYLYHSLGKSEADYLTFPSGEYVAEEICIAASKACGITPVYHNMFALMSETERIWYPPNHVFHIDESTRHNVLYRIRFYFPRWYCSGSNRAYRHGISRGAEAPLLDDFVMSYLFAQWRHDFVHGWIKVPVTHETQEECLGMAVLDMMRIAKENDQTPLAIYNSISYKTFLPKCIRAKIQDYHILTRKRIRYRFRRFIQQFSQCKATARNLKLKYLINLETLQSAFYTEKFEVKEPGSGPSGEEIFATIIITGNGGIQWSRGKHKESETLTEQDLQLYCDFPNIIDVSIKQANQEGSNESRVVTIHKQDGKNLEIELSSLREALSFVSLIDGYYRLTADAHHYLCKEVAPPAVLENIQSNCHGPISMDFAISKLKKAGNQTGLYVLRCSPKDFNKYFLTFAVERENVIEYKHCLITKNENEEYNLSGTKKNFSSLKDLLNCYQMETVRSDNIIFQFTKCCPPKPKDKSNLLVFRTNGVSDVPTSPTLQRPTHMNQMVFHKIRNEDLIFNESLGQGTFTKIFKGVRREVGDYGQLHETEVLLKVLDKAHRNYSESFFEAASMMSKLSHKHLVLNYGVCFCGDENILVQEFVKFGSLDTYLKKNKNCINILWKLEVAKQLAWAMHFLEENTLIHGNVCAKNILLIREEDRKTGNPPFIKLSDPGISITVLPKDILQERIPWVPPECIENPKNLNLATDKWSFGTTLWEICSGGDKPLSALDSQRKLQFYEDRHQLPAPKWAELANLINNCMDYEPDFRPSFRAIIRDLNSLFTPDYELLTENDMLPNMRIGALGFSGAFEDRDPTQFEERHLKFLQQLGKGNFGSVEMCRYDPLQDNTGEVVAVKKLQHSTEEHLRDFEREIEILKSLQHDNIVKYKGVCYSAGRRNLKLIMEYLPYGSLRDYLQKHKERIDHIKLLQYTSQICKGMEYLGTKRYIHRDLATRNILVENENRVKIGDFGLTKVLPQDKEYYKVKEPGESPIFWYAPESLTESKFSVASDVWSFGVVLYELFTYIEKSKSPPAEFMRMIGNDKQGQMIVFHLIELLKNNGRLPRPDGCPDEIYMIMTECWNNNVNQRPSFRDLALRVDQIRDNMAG
Sequence of cGMP-dependent protein kinase 2 (Homo sapiens) (Q13237 whole entry, the tested form may be a part): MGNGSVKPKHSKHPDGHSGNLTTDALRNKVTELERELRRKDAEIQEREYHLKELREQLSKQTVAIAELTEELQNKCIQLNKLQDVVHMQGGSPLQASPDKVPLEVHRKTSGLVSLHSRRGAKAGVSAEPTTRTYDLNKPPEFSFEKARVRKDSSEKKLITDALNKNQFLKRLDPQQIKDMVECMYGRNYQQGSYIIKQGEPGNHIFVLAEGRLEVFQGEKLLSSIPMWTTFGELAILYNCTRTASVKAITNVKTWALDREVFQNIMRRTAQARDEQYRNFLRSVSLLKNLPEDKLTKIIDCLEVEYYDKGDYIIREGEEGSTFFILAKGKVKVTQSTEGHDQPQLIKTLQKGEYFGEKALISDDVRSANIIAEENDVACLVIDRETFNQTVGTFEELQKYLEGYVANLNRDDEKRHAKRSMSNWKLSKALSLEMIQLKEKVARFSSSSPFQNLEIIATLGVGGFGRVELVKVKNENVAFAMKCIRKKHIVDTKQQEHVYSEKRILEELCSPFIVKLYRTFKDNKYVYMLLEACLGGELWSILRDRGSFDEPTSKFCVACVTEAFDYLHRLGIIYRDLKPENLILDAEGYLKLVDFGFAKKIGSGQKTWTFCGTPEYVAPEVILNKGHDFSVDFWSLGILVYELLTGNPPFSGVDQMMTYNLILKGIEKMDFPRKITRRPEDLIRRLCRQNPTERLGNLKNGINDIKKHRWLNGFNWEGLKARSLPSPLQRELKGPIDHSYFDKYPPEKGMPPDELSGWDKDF
Sequence of Misshapen-like kinase 1 (Homo sapiens) (Q8N4C8 whole entry, looked up): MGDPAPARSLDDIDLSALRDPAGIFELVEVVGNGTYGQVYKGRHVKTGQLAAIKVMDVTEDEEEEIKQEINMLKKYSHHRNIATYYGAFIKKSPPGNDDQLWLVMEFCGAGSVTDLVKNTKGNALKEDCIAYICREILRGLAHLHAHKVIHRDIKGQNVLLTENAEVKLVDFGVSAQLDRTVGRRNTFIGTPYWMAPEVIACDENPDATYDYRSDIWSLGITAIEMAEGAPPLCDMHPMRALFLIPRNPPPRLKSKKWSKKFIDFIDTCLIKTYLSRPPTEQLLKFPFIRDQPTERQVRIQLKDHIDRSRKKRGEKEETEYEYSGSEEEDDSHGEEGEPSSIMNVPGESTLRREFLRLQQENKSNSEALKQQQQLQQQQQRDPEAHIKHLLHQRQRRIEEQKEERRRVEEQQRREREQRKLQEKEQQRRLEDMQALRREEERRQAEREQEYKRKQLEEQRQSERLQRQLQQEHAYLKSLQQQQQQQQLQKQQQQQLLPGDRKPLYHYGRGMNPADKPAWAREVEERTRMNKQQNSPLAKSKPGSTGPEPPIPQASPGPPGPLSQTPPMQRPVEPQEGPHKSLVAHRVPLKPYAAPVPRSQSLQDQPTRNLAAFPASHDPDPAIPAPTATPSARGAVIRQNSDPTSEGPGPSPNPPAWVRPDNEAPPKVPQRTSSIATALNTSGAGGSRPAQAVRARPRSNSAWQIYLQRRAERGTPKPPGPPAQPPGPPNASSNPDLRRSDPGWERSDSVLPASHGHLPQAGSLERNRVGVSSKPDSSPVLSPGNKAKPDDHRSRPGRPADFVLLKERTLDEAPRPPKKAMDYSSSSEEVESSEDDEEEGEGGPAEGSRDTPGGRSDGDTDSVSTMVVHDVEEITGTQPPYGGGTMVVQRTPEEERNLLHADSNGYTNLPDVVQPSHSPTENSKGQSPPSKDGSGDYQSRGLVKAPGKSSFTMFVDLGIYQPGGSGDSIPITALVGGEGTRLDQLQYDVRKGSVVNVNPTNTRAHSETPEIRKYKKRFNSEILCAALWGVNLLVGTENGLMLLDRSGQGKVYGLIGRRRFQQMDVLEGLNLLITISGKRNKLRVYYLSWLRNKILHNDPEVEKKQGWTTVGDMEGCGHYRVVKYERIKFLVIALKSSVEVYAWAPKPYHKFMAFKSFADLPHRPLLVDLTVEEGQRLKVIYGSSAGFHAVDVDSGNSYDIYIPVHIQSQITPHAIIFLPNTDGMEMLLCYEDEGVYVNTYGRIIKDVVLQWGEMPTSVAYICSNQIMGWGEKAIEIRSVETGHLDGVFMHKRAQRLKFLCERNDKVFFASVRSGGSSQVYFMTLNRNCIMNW
Sequence of Tyrosine-protein kinase JAK2 (Homo sapiens) (O60674 whole entry): as the sequence (O60674 whole entry V617F, the tested form may be a part) above, with F617V counted along it
Sequence of Casein kinase II subunit alpha' (Homo sapiens) (P19784 whole entry, looked up): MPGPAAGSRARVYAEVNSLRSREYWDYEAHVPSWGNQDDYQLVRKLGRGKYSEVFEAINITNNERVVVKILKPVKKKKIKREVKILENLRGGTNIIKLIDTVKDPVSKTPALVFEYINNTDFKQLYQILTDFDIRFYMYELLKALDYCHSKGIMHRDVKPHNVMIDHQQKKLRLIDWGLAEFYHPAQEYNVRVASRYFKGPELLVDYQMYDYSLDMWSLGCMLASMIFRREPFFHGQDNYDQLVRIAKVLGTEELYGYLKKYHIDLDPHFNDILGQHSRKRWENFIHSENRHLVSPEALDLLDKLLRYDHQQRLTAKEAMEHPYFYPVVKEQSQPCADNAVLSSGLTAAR

inhibition [4] | inhibition [5] | inhibition [6] | inhibition [7] | inhibition [8] | inhibition [9] | inhibition [10] | inhibition [11] | inhibition [12] | inhibition [13] | inhibition [14] | inhibition [15] | inhibition [16] | inhibition [17] | inhibition [18] | inhibition [19] | inhibition [20] | SMILES | Activity [1] | Activity [2] | inhibition [3] | further results
 |  |  |  |  |  |  |  |  |  |  |  |  |  |  |  |  | CCCc1cc(-c2cncc(OC[C@@H](N)Cc3c[nH]c4ccccc34)c2)cc2c(C)n[nH]c12 | inactive | inactive |  | 
 |  |  |  |  |  |  |  |  |  |  |  |  |  |  |  |  | Cc1n[nH]c2ccc(-c3cncc(OC[C@@H](N)Cc4c[nH]c5ccccc45)c3)cc12 | Active | Active | 42% | 
8% | 33% | 29% | 3% | 55% | 29% | 105% | 24% | 26% | 39% | 10% | 105% | 71% | 28% | 7% | 38% | 17% | O=C(NCCCNc1nc(Nc2cccc(NC(=O)N3CCCC3)c2)ncc1I)c1cccs1 |  |  |  | inhibition [21]: 75%; inhibition [22]: 63%; inhibition [23]: 37%; inhibition [24]: 74%; inhibition [25]: 100%; inhibition [26]: 23%
0% | 21% | 80% | 17% | 8% | 92% | -3% | -5% | 27% | 73% | 13% | 21% | 5% | 35% | 3% | 71% | 16% | COc1ccccc1N1CCN(c2ncnc3[nH]nc(Br)c23)CC1 |  |  | 23% | inhibition [21]: 90%; inhibition [22]: 55%; inhibition [23]: 12%; inhibition [24]: -9%; inhibition [25]: 71%; inhibition [26]: 11%
